Measurements published in ChEMBL document CHEMBL1139880, “Potent and selective agonists of human melanocortin receptor 5: cyclic analogues of alpha-melanocyte-stimulating hormone” (J Med Chem, 2007).
pEC50, pIC50: −log10 of the molar value.

How the values were obtained:
[1] = biological target: T1, Melanocyte-stimulating hormone receptor (Homo sapiens, UniProt Q01726); assay: Displacement of [125I]NDPalphaMSH from human cloned melanocortin receptor 1b expressed in CHO cells; assay type: cell-based
[2] = biological target: T1, Melanocyte-stimulating hormone receptor; assay: Agonist activity at human melanocortin receptor 1b expressed in CHO cells assessed as cAMP accumulation; assay type: functional, cell-based
Procedure, shortened: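 Dissociated CHO cells were spun 5 min and resuspended in Earle's balanced salt solution with 10 mM HEPES pH 7.5, 5 mM MgCl2, 1 mM glutamine and 1 mg/mL BSA. They were incubated 40 min at room temperature with compound (0.003–5000 nM) plus 0.6 mM IBMX, then lysed with 0.1 M HCl. cAMP was measured by Flashplate cAMP assay.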

Melanocortin receptor 3 = Melanocortin receptor 3 (Homo sapiens, UniProt P41968); assay: Displacement of [125I]NDPalphaMSH from human cloned MC3R expressed in CHO cells; assay type: cell-based
Melanocortin receptor 5 = Melanocortin receptor 5 (Homo sapiens, UniProt P33032); assay: Displacement of [125I]NDPalphaMSH from human cloned MC5R expressed in CHO cells; assay type: cell-based
Melanocortin receptor 4 = Melanocortin receptor 4 (Homo sapiens, UniProt P32245); assay: Displacement of [125I]NDPalphaMSH from human cloned MC4R expressed in CHO cells; assay type: cell-based
Chain of Melanocortin receptor 4 (P32245 whole entry): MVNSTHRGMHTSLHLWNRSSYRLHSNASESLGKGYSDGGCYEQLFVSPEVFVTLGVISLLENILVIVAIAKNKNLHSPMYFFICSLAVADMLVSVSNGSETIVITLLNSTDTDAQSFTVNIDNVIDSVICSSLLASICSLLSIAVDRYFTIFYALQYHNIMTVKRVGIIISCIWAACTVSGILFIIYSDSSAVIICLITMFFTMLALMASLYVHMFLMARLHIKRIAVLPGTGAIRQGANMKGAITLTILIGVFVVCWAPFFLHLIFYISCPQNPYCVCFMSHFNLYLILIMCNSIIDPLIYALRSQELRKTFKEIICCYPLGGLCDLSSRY

Chain of Melanocortin receptor 3 (P41968 whole entry): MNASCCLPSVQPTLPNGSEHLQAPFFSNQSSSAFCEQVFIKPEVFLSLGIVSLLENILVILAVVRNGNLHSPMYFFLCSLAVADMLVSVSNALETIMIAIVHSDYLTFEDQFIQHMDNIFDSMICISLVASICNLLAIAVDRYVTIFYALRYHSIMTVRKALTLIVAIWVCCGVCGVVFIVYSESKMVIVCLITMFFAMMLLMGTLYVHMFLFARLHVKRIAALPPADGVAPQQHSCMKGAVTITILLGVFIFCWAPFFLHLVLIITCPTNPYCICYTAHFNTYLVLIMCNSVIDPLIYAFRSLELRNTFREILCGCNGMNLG
Chain of Melanocortin receptor 5 (P33032 whole entry): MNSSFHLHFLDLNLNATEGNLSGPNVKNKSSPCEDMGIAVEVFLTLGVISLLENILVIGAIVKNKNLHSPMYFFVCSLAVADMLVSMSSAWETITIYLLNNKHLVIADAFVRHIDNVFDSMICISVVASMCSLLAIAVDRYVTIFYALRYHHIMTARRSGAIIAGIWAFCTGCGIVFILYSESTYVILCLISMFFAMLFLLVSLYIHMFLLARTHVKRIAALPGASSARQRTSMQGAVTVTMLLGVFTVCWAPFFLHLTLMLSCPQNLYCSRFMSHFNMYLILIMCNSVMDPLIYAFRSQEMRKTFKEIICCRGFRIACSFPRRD
T1 sequence (Q01726 whole entry): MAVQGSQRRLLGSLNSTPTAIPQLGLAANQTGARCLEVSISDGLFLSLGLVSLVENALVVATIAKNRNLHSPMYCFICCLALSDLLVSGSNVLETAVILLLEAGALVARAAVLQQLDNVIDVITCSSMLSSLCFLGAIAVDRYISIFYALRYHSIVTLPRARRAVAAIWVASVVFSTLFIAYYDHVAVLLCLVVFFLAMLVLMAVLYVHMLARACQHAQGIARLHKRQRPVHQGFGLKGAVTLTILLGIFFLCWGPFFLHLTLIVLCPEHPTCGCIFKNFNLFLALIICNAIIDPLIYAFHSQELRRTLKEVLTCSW

With `CCCC[C@H](NC(C)=O)C(=O)N[C@H]1CC(=O)NCCCC[C@@H](C(N)=O)NC(=O)[C@H](Cc2c[nH]c3ccccc23)NC(=O)[C@@H]2CCCN2C(=O)[C@H](Cc2ccccc2)NC(=O)[C@H](Cc2cnc[nH]2)NC1=O` the IC50 [1] was 0.98 µM (antagonist) and the pEC50 [2] was less than 6.00.
`CCCC[C@H](NC(C)=O)C(=O)N[C@H]1CC(=O)NCCCC[C@@H](C(N)=O)NC(=O)[C@H](Cc2c[nH]c3ccccc23)NC(=O)[C@@H]2CCCN2C(=O)[C@H]2Cc3ccccc3CN2C(=O)[C@H](Cc2cnc[nH]2)NC1=O` gave a pIC50 ([1]; cho) of less than 5.00, a pIC50 (Melanocortin receptor 3; cho) of less than 5.00 and a pIC50 (Melanocortin receptor 5; cho) of less than 5.00.
In the case of `CCCC[C@H](NC(C)=O)C(=O)N[C@H]1CC(=O)NCCCC[C@@H](C(N)=O)NC(=O)[C@H](Cc2c[nH]c3ccccc23)NC(=O)[C@@H]2CCCN2C(=O)[C@@H](Cc2ccc3ccccc3c2)NC(=O)[C@H](Cc2cnc[nH]2)NC1=O`, the IC50 [1] was 0.88 µM (antagonist) and the EC50 [2] was 0.089 µM (agonist).
`CCCC[C@H](NC(C)=O)C(=O)N[C@H]1CC(=O)NCCCC[C@@H](C(N)=O)NC(=O)[C@H](Cc2c[nH]c3ccccc23)NC(=O)[C@@H]2CCCN2C(=O)[C@@H](CCCCN)NC(=O)[C@H](Cc2cnc[nH]2)NC1=O` showed a pIC50 [1] of less than 5.00, a pIC50 (Melanocortin receptor 3) of less than 5.00 and a pIC50 (Melanocortin receptor 5) of less than 5.00.
In the case of `CCCC[C@H](NC(C)=O)C(=O)N[C@H]1CC(=O)NCCCC[C@@H](C(N)=O)NC(=O)[C@H](Cc2c[nH]c3ccccc23)NC(=O)[C@@H]2CCCN2C(=O)[C@@H](Cc2cnc[nH]2)NC(=O)[C@H](Cc2cnc[nH]2)NC1=O`, the pIC50 [1] was less than 5.00.
For `CCCC[C@H](NC(C)=O)C(=O)N[C@H]1CC(=O)NCCCC[C@@H](C(N)=O)NC(=O)[C@H](Cc2c[nH]c3ccccc23)NC(=O)[C@@H]2CCCN2C(=O)[C@@H](C(c2ccccc2)c2ccccc2)NC(=O)[C@H](Cc2c[nH]cn2)NC1=O`, the IC50 ([1]; cho) was 2.9 µM (antagonist), the IC50 (Melanocortin receptor 4; cho) was 0.074 µM (antagonist) and the pIC50 (Melanocortin receptor 3; cho) was less than 5.00. The IC50 (Melanocortin receptor 5; cho) was 1.5 µM (antagonist).
For `CCCC[C@H](NC(C)=O)C(=O)N[C@H]1CC(=O)NCCCC[C@@H](C(N)=O)NC(=O)[C@H](Cc2c[nH]c3ccccc23)NC(=O)[C@@H]2CCCN2C(=O)[C@@H](Cc2ccc(O)cc2)NC(=O)[C@H](Cc2cnc[nH]2)NC1=O`, the pIC50 [1] was less than 5.00 and the pEC50 [2] was less than 5.60.
For `CCCC[C@H](NC(C)=O)C(=O)N[C@H]1CC(=O)NCCCC[C@@H](C(N)=O)NC(=O)[C@H](Cc2c[nH]c3ccccc23)NC(=O)[C@@H]2CCCN2C(=O)[C@@H](Cc2ccccc2)NC(=O)[C@H](Cc2cnc[nH]2)NC1=O`, the IC50 [1] was 2.5 µM (antagonist) and the EC50 [2] was 1.3 µM (agonist).
Compound `CCCC[C@H](NC(C)=O)C(=O)N[C@H]1CC(=O)NCCCC[C@@H](C(N)=O)NC(=O)[C@H](Cc2c[nH]c3ccccc23)NC(=O)[C@@H]2CCCN2C(=O)[C@@H](CCCC)NC(=O)[C@H](Cc2cnc[nH]2)NC1=O` has a pIC50 [1] of less than 5.00.
`CCCC[C@H](NC(C)=O)C(=O)N[C@H]1CC(=O)NCCCC[C@@H](C(N)=O)NC(=O)[C@H](Cc2c[nH]c3ccccc23)NC(=O)[C@@H]2CCCN2C(=O)[C@@H](CCC(=O)O)NC(=O)[C@H](Cc2c[nH]cn2)NC1=O` gave a pIC50 [1] of less than 5.00, a pIC50 (Melanocortin receptor 4) of less than 5.00 and a pIC50 (Melanocortin receptor 3) of less than 5.00. For the same compound, the pIC50 (Melanocortin receptor 5) was less than 5.00.
With `CCCC[C@H](NC(C)=O)C(=O)N[C@H]1CC(=O)NCCCC[C@@H](C(N)=O)NC(=O)[C@H](Cc2c[nH]c3ccccc23)NC(=O)[C@@H]2CCCN2C(=O)[C@H](Cc2ccc(OC)cc2)NC(=O)[C@H](Cc2cnc[nH]2)NC1=O` the pIC50 [1] was less than 5.70.
In the case of `CCCC[C@H](NC(C)=O)C(=O)N[C@H]1CC(=O)NCCCC[C@@H](C(N)=O)NC(=O)[C@H](Cc2c[nH]c3ccccc23)NC(=O)[C@@H]2CCCN2C(=O)[C@@H](Cc2ccc(OC)cc2)NC(=O)[C@H](Cc2cnc[nH]2)NC1=O`, the IC50 [1] was 0.5 µM (antagonist) and the EC50 [2] was 0.05 µM (agonist).
For `CCCC[C@H](NC(C)=O)C(=O)N[C@H]1CC(=O)NCCCC[C@@H](C(N)=O)NC(=O)[C@H](Cc2c[nH]c3ccccc23)NC(=O)[C@@H]2CCCN2C(=O)[C@@H](CCC(N)=O)NC(=O)[C@H](Cc2c[nH]cn2)NC1=O`, the pIC50 [1] was less than 5.00, the pIC50 (Melanocortin receptor 4) was less than 5.00 and the pIC50 (Melanocortin receptor 3) was less than 5.00. The pIC50 (Melanocortin receptor 5) was less than 5.00.
